# According to ChEMBL document CHEMBL1122877, “New antihistaminic N-heterocyclic 4-piperidinamines. 1. Synthesis and antihistaminic activity of N-(4-piperidinyl)-1H-benzimidazol-2-amines” (1985):
# Experiments:
# [1] = system: Cavia porcellus; assay: Protection against intravenous histamine lithality in Guinea pigs 3 hour after oral administration; assay type: functional; conditions: for ED50: read-out: PD50
# In short: (§1)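 Male albino guinea pigs (280-360 g) given oral doses in 2-fold increments 3, 24 or 48 h before iv histamine dihydrochloride 1.25 mg/kg. Protection is survival at 1 h. PD50 by Finney from 4-6 animals per dose and time point, at least 3 doses from a geometric series 0.0025-5 mg/kg. Estimated PD50 uses at least 2 animals per dose.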
# [2] = system: Cavia porcellus; assay: Protection against intravenous histamine lithality in Guinea pigs 24 hour after oral administration; assay type: functional; conditions: for ED50: read-out: PD50; in short: as §1
# [3] = In vivo anti-histaminic protection from 48/80 induced lethality in rats 2 hours after oral administration; assay type: functional; conditions: Rattus norvegicus
# In short: (§2)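 Male inbred Wistar rats (240-260 g), fasted overnight, held at 21 ± 1 °C and 65 ± 5% RH. Dosed sc or orally, vehicle 0.9% NaCl. Endpoint is survival at 4 h. ED50 by Finney from 5 rats per dose, at least 3 doses from a geometric series 0.0025-40 mg/kg. Estimated ED50 uses at least 2 rats per dose.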
# [4] = system: Cavia porcellus; assay: Protection against intravenous histamine lithality in Guinea pigs 48 hour after oral administration; assay type: functional; conditions: read-out: PD50; in short: as §1
# [5] = In vivo protection from compound 48/80 induced lethality test in rats 1 hour after subcutaneous administration.; assay type: functional; conditions: Rattus norvegicus, sc; in short: as §2
# [6] = molecular target: Histamine H1 receptor (Cavia porcellus) (UniProt P31389); assay: In vitro inhibition of histamine(H1) induced contraction of guinea pig ileum.; assay type: functional, tissue-based
# In short: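 Isolated guinea pig ileum in a bath. Cumulative histamine curves every 5 min, logarithmically increasing doses (5.4 × 10^-8, 1.6 × 10^-7, 5.4 × 10^-7 M, ...) until maximal contraction. Repeated after 5 min antagonist contact, then washout and two further curves. Highest test dose normally 0.04 mg/L. A10 = antagonist concentration giving a 10-fold rightward shift of the histamine curve.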
# [7] = In vivo anti-histaminic protection from 48/80 induced lethality in rats 1 hour after subcutaneous administration.; assay type: functional; conditions: Rattus norvegicus, sc; in short: as §2
# [8] = In vivo anti-histaminic protection from 48/80 induced lethality in rats 2 hour after oral administration.; assay type: functional; conditions: Rattus norvegicus; in short: as §2
# Chain of Histamine H1 receptor (Cavia porcellus) (P31389 whole entry): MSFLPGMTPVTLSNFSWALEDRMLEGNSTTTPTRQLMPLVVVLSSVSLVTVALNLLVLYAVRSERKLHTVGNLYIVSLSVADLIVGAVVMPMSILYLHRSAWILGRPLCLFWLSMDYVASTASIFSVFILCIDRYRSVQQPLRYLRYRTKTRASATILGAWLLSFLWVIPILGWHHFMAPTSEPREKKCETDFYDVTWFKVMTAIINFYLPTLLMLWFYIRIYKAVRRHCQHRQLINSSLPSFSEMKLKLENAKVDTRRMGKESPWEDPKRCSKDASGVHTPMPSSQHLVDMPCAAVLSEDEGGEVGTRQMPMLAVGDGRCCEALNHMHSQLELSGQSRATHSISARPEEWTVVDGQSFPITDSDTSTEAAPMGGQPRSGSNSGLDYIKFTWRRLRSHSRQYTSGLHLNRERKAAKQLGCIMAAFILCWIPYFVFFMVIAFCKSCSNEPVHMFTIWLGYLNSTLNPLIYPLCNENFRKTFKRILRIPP
Compound,ED50 [3] [mg/kg],ED50 [5] [mg/kg],other results
c1ccc(CCN2CCC(Nc3nc4ccccc4n3Cc3ccccc3)CC2)cc1,3.5,–,ED50 [1]: 0.25 mg/kg; ED50 [2]: 0.35 mg/kg; ED50 [4]: 0.25 mg/kg
CCn1c(NC2CCN(CCc3ccccc3)CC2)nc2ccccc21,–,2.5,–
CN(c1nc2ccccc2n1Cc1ccc(Br)cc1)C1CCN(CCc2ccccc2)CC1,–,2.5,–
Oc1nc2ccccc2n1CCCN1CCC(Nc2nc3ccccc3n2Cc2ccccc2)CC1,2.5,1.25,ED50 [1]: 0.16 mg/kg; ED50 [2]: 0.6 mg/kg; ED50 [4]: > 0.6 mg/kg
C=CCN1CCC(Nc2nc3ccccc3n2Cc2ccccc2)CC1,0.63,0.63,–
Brc1ccc(Cn2c(NC3CCN(CCc4ccccc4)CC3)nc3ccccc32)cc1,–,1.25,–
CCCCN(c1nc2ccccc2[nH]1)C1CCN(CCc2ccccc2)CC1,–,2.5,–
CN(C)CCOC(c1ccccc1)c1ccccc1 [DIPHENHYDRAMINE],37.4,4,ED50 [1]: > 2.5 mg/kg; A10 [6]: 0.66 mg/L
FC(F)(F)c1cccc(CCN2CCC(Nc3nc4ccccc4n3Cc3ccccc3)CC2)c1,–,2.5,–
Fc1ccc(CN2CCC(Nc3nc4ccccc4n3Cc3ccccc3)CC2)cc1,–,2.5,–
CN(C)CCC(c1ccc(Cl)cc1)c1ccccn1 (stereo not drawn) [CHLORPHENIRAMINE],37.4,0.77,–
c1ccc(Cn2c(NC3CCN(CC4COc5ccccc5O4)CC3)nc3ccccc32)cc1 (stereo not drawn),–,2.5,–
CCCCn1c(NC2CCN(CCc3ccccc3)CC2)nc2ccccc21,–,2.5,–
c1ccc(CCCN2CCC(Nc3nc4ccccc4n3Cc3ccccc3)CC2)cc1,–,2.5,ED50 [1]: 0.35 mg/kg; ED50 [2]: 0.35 mg/kg; ED50 [4]: > 0.6 mg/kg
Oc1nc2ccccc2n1CCN1CCC(Nc2nc3ccccc3n2Cc2ccccc2)CC1,2.5,0.31,ED50 [1]: 0.35 mg/kg; ED50 [2]: > 0.6 mg/kg
COc1ccc(CCN2CCC(Nc3nc4ccccc4n3Cc3ccccc3)CC2)cc1,0.63,1.25,ED50 [1]: 0.25 mg/kg; ED50 [2]: 0.08 mg/kg; ED50 [4]: 0.16 mg/kg
CCCCCn1c(NC2CCN(CCc3ccccc3)CC2)nc2ccccc21,–,2.5,–
Clc1ccc(Cn2c(NC3CCN(CCc4ccccc4)CC3)nc3ccccc32)cc1,–,2.5,–
CC(c1ccccc1)n1c(NC2CCN(CCc3ccccc3)CC2)nc2ccccc21 (stereo not drawn),–,2.5,–
COc1ccccc1CCN1CCC(Nc2nc3ccccc3n2Cc2ccccc2)CC1,1.25,0.63,–
c1ccc(Cn2c(NC3CCN(CCc4cccs4)CC3)nc3ccccc32)cc1,–,0.63,–
CCOc1ccc(CCN2CCC(Nc3nc4ccccc4n3Cc3ccccc3)CC2)cc1,0.63,1.25,–
CCn1c(N(Cc2ccccc2)C2CCN(CCc3ccccc3)CC2)nc2ccccc21,–,> 2.5,–
CN(c1nc2ccccc2n1Cc1ccc(F)cc1)C1CCN(CCc2ccccc2)CC1,1.25,1.25,–
CN1CCC(Nc2nc3ccccc3n2Cc2ccccc2)CC1,–,–,ED50 [7]: 0.31 mg/kg; ED50 [8]: > 2.5 mg/kg
CCn1nnn(CCN2CCC(Nc3nc4ccccc4n3Cc3ccccc3)CC2)c1=O,> 2.5,0.31,–
Cc1ccc(Cn2c(NC3CCN(CCc4ccccc4)CC3)nc3ccccc32)cc1,2.5,1.25,–

Compound,ED50 [3] [mg/kg],ED50 [5] [mg/kg],other results
Cc1cccc(CCN2CCC(Nc3nc4ccccc4n3Cc3ccccc3)CC2)c1,2.5,1.25,–
CCCCn1c(N(C)C2CCN(CCc3ccccc3)CC2)nc2ccccc21,–,2.5,–
COc1ccc(CCN2CCC(Nc3nc4ccccc4n3Cc3ccccc3)CC2)cc1OC,> 2.5,1.25,–
c1ccc(Cn2c(NC3CCN(C4CCCCC4)CC3)nc3ccccc32)cc1,–,–,ED50 [7]: 0.63 mg/kg; ED50 [8]: > 2.5 mg/kg
c1ccc(CCN2CCC(Nc3nc4ccccc4n3Cc3ccccn3)CC2)cc1,2.5,0.16,ED50 [1]: 0.12 mg/kg; ED50 [2]: 0.12 mg/kg; ED50 [4]: > 0.16 mg/kg
c1ccc(Cn2c(NC3CCN(CCCOc4ccccc4)CC3)nc3ccccc32)cc1,0.63,0.63,–
Fc1ccc(Cn2c(NC3CCN(CCc4ccccc4)CC3)nc3ccccc32)cc1,0.63,0.31,ED50 [1]: 0.45 mg/kg; ED50 [2]: 0.08 mg/kg; ED50 [4]: 0.12 mg/kg
CN(c1nc2ccccc2n1Cc1ccccc1)C1CCN(CCc2ccccc2)CC1,–,2.5,–
Cc1ccc(Cn2c(N(C)C3CCN(CCc4ccccc4)CC3)nc3ccccc32)cc1,–,2.5,–
CC(c1ccc(F)cc1)n1c(NC2CCN(CCc3ccccc3)CC2)nc2ccccc21 (stereo not drawn),> 2.5,1.25,–
C(=C\c1ccccc1)/CN1CCC(Nc2nc3ccccc3n2Cc2ccccc2)CC1,> 2.5,1.25,–
O=c1[nH]c2ccccc2n1CCCN1CCN(C(c2ccccc2)c2ccccc2)CC1 [OXATOMIDE],–,–,PD 50 [1]: 0.18 mg/kg; PD 50 [2]: >5 mg/kg; ED50 [8]: 5.37 mg/kg
CN1CCC(Nc2nc3ccccc3n2C)CC1,–,> 2.5,–
CCn1c(N(C)C2CCN(CCc3ccccc3)CC2)nc2ccccc21,> 2.5,0.63,–
c1ccc(CCN2CCC(Nc3nc4ccccc4n3CCc3ccccc3)CC2)cc1,–,> 2.5,–
Clc1ccc(CCN2CCC(Nc3nc4ccccc4n3Cc3ccccc3)CC2)cc1,–,2.5,–
O=C(CCCN1CCC(Nc2nc3ccccc3n2Cc2ccccc2)CC1)c1ccc(F)cc1,–,2.5,–
N#CC1(c2ccccc2)CCC(N2CCC(Nc3nc4ccccc4n3Cc3ccccc3)CC2)CC1 (stereo not drawn),–,2.5,–
CN1CCC(=C2c3ccccc3CCc3cccnc32)CC1 [AZATADINE],0.48,0.049,ED50 [1]: 0.014 mg/kg; ED50 [2]: 1.36 mg/kg; ED50 [4]: > 2.5 mg/kg
Fc1ccc(CCN2CCC(Nc3nc4ccccc4n3Cc3ccccc3)CC2)cc1,> 2.5,1.25,–
CC(Cn1c(NC2CCN(CCc3ccccc3)CC2)nc2ccccc21)c1ccccc1 (stereo not drawn),–,2.5,–
Fc1ccccc1Cn1c(NC2CCN(CCc3ccccc3)CC2)nc2ccccc21,2.5,1.25,–
OC(COc1ccccc1)CN1CCC(Nc2nc3ccccc3n2Cc2ccccc2)CC1 (stereo not drawn),0.63,1.25,ED50 [1]: 0.35 mg/kg; ED50 [2]: 0.6 mg/kg; ED50 [4]: > 0.6 mg/kg
COc1cc(CCN2CCC(Nc3nc4ccccc4n3Cc3ccccc3)CC2)cc(OC)c1OC,1.25,0.63,–
CC(c1ccccc1)N1CCC(Nc2nc3ccccc3n2Cc2ccccc2)CC1 (stereo not drawn),> 2.5,1.25,–
COc1cccc(CCN2CCC(Nc3nc4ccccc4n3Cc3ccccc3)CC2)c1,0.31,0.63,–
CCCCN1CCC(Nc2nc3ccccc3n2Cc2ccccc2)CC1,–,–,ED50 [7]: 0.31 mg/kg; ED50 [8]: > 2.5 mg/kg
